Compound activity from PubChem BioAssay.
Only some compounds are listed: those with a hit (about 3.1% of all), similar ones and a draw of the others.
hERG rescue: hERG (human) protection from proarrhythmic block; Q12809; CHO-hERG, FluxOR thallium flux, dofetilide IC70 present; activation (rescue from dofetilide block), less the hit threshold, % at 10 µM; hit rate 0.51% among 310,000; AID 1511;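 active = activation above the mean of controls blocked by dofetilide plus 5 SD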;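 also: thallium influx through hERG after potassium depolarization seen as dye fluorescence rise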
KCNK3 block: human KCNK3 channel inhibition, primary screen | O14649 | CHO-KCNK3 thallium flux, FluxOR fluorescence; hits give low values | B-score at 10 µM | hit rate 0.84% among 340,000 | AID 602410;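 active = B-score under library mean minus 4 SD, starting fluorescence ratio at most library mean plus 5 SD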;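 also: more negative B-score means stronger inhibition of thallium flux through KCNK3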
KCNQ1 block: human KCNQ1 channel inhibition; CHO-K1 KCNQ1, FluxOR thallium flux fluorescence; hits give high values; B-score at 10 µM; hit rate 1.3% among 310,000;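 active = compounds whose thallium flux B-score, printed positive for inhibition, exceeds three library SD while starting fluorescence stays within three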;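 also: channel opened by potassium depolarization with thallium stimulus after 20 min compound exposure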
KCNK9 inh: blocks the human KCNK9 two-pore domain potassium channel; Q9NPC2; HEK293 KCNK9, FluxOR thallium flux fluorescence; hits give low values; B-score at 10 µM; hit rate 1.2% among 310,000; AID 488922;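 active = ratio B-score over 3 SD below the library mean, with starting fluorescence within 5 SD of its mean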;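 also: negative B-score means less thallium flux so channel inhibition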
KCNQ1 act: human KCNQ1 channel potentiation or activation; hit rate 0.35% among 310,000; CHO-K1 KCNQ1, thallium flux FluxOR fluorescence; hits give high values; P51787; B-score at 10 µM; AID 2648;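 active = fluorescence ratio B-score, a plate-corrected score, at least three library SD, with initial intensity B-score within 5 SD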
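Schedule – 37 °C overnight plating, 90-min dark dye load, 20-min compound pretreatment · System – stable KCNQ1 CHO-K1 line · Probe or stimulus – thallium- and potassium-containing depolarizing buffer · Measured by – kinetic FluxOR fluorescence, 10 s baseline plus 110 s post-stimulus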
KCNQ1 block val: reconfirmed blocker of the human KCNQ1 potassium channel; KCNQ1 cell line, FluxOR thallium flux fluorescence; hit rate 93% among 1,600; AID 588353; inhibition, % at 10 µM; shares compounds with KCNQ1 block;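 active = primary screen active, with duplicate mean exceeding buffer control mean plus 3 SD of buffer wells, cut at about 28% in these data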;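 also: 0% = buffer control ratio and 100% = XE991 inhibitor control ratio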
CHO Tl flux: counter-screen for KCNQ1 inhibitors: effect in parental CHO cells; fluorescence ratio (Tl flux) at 10 µM; AID 588366; parental CHO-K1, FluxOR thallium flux fluorescence ratio; hits give low values; zero means no signal rise above baseline; shares compounds with KCNQ1 block; hit rate 21% among 1,600;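 active = mean of duplicate thallium-flux fluorescence ratios in parental host cells more than 5 SD below the buffer control mean, cut at about 0.38 in these data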;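 also: ratio is peak minus minimum fluorescence divided by baseline fluorescence; actives read low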
KCNQ1 APC inh: confirmation of human KCNQ1 potassium channel inhibitors by electrophysiology | shares compounds with KCNQ1 block | hit rate 20% among 490 | KCNQ1-CHO cells, automated patch clamp current | calls only at 10 µM;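 active = KCNQ1 current drop exceeding 3 SD of negative control wells, seen in both duplicate runs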;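 also: steady state current during a 2 s step from -80 to +40 mV; negative values mean current inhibition and positive values mean potentiation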
KCNQ2 spec: selectivity of KCNQ1 inhibitors: inhibition of rat KCNQ2 channel. hit rate 71% among 1,600. shares compounds with KCNQ1 block. KCNQ2 cells, FluxOR thallium flux fluorescence. inhibition, % at 10 µM. AID 651746;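 active = mean percent inhibition of the KCNQ2 thallium signal more than 5 SD above the buffer-only control wells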;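 also: KCNQ2 expressed in CHO cells; 0% = buffer control wells and 100% = XE-991 inhibitor control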
KCNQ1-KCNE1 inh: KCNQ1 inhibitor that also blocks human KCNQ1/KCNE1 channel | AID 652147 | KCNQ1/KCNE1 cells, FluxOR thallium flux fluorescence | shares compounds with KCNQ1 block | hit rate 77% among 1,600 | inhibition, % at 10 µM;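 active = mean percent inhibition of duplicate wells above the buffer-only control mean plus 3 SD of those controls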;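 also: 0% = buffer only wells and 100% = XE-991 inhibitor control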
KCNK9 inh conf: confirmation of human KCNK9 potassium channel inhibitors | shares compounds with KCNK9 inh | HEK293 KCNK9 cells, FluxOR thallium flux fluorescence | inhibition, % at 10 µM | hit rate 43% among 4,900;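 active = thallium signal inhibited by more than 5 SD of the compound-free buffer control wells, on both duplicate plates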;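 also: 0% = assay buffer control wells without compound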
Kir21 sel: mouse Kir2.1 off-target activity of KCNK9 modulators. inhibition, % at 10 µM. hit rate 4% among 4,900. Kir2.1 cells, FluxOR thallium flux fluorescence. shares compounds with KCNK9 inh;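 active = thallium signal drop more than 5 SD beyond the mean of the no-compound control wells, seen in both duplicate plates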;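 also: signal is fluorescence rise after thallium addition divided by baseline fluorescence; plate controls were assay buffer only for no effect and full block by chlorpromazine control for full effect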
HEK293 Tl ctr: second check of KCNK9 modulator effects in non-induced HEK293 cells; shares compounds with KCNK9 inh; FluxOR thallium flux; hit rate 40% among 4,900; inhibition, % at 10 µM; AID 492997;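 active = thallium signal drop beyond 5 SD of the untreated control mean, on both duplicate plates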;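 also: plate controls were buffer only IC0 wells for no effect and SID17386958 at its maximal inhibitory level for full effect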
* hit, by the source's call; i = inactive; . = no result shown; + = active, no number.

SMILES	hERG rescue	KCNK3 block	KCNQ1 block	KCNK9 inh	KCNQ1 act	KCNQ1 block val	CHO Tl flux	KCNQ2 spec	KCNQ1-KCNE1 inh	KCNK9 inh conf	Kir21 sel	HEK293 Tl ctr	others
CCN(CC)S(=O)(=O)c1cccc(NC(=O)Nc2cccc(C(F)(F)F)c2)c1	-21.4	i	11*	i	i	158.0*	0.302*	121.0%*	127.0%*	i	i	i
CCCN(CCC)Cc1c(C(=O)N/N=C/CCc2ccccc2)nnn1-c1nonc1N	-10.7	i	i	i	i	.	.	.	.	.	.	.
O=C(NCC1CCCO1)c1sc(=S)n2c1[nH]c(=O)c1ccc(C(=O)N3CCCCC3)cc12 (centres undefined)	-20.7	i	i	i	i	.	.	.	.	.	.	.
CC(C)Cn1c2c(c(O)c(C(=O)Nc3nccs3)c1=O)CCCC2	-5.8	i	7*	-8.31*	i	100.0*	0.448	112.3%*	165.5%*	44.0%*	i	27.0%*	KCNQ1 APC inh=i
Cc1cccc(N2CCN(C(=O)c3ccc4c(c3)c(C)c(C)n4C)CC2C)c1 (centres undefined)	-11.4	i	i	i	i	.	.	.	.	i	i	i
Cc1ccc(-n2c(-c3ccccc3)c[n+]3c2CCc2ccccc2-3)c(C)c1	-27.2	-9.91*	15*	-12.7*	i	98.5*	0.376*	95.3%*	34.5%*	46.5%*	64.5%*	36.0%*
CSc1cccc(NC(=O)Nc2ccc(Cl)cc2)c1	-16.8	i	17*	i	i	68.5*	0.392	60.7%*	43.5%*	.	.	.
O=C(OC1CCN(c2ncc(C(F)(F)F)cc2Cl)CC1)c1ccc(Cl)cc1	-9.2	i	i	i	i	.	.	.	.	i	i	i
O=[N+]([O-])c1ccc(Sc2cccc[n+]2[O-])c2nonc12	-52.3	-13.7*	18*	-15.7*	i	140.0*	0.26*	i	+	74.5%*	66.0%*	78.0%*
CC(CN1CCCCC1)OC(=O)COc1ccc(Br)cc1 (centres undefined)	-3.9	i	i	i	i	.	.	.	.	.	.	.
O=C(/C=C/c1cccs1)NC(=S)Nc1ccc(S(=O)(=O)Nc2ccccc2C(F)(F)F)cc1	-9.7	i	i	i	i	.	.	.	.	i	i	i
COc1ccc(C)cc1-n1nnnc1SCC(=O)NC1CCS(=O)(=O)C1 (centres undefined)	.	i	.	.	.	.	.	.	.	.	.	.
N#C/C(=C/c1ccc(N2CCOCC2)o1)c1ccc(Br)cc1	-24.9	i	16*	-12*	i	167.0*	0.264*	i	+	71.0%*	36.5%*	70.0%*
O=C(NC(=S)Nc1ccc(Cl)cc1)c1cncc(Br)c1	-2.5	i	i	i	i	.	.	.	.	.	.	.
Nc1c(C(=O)c2ccccc2)sc2nsc(SCCN3CCCC3)c12	-26.4	i	8*	i	i	107.5*	0.208*	i	143.5%*	45.0%*	35.5%*	73.0%*
CCN(CC)S(=O)(=O)c1cccc(-c2nnc(SCCCC(=O)c3ccccc3)o2)c1	-18.8	i	i	i	i	.	.	.	.	i	i	i
c1ccc2oc(-c3csc(N4CCOCC4)n3)cc2c1	-6.4	i	i	i	i	.	.	.	.	.	.	.
CCc1ccc(N(C(=O)c2snc(C(N)=O)c2N)C(C(=O)NCC2CCCO2)c2cccs2)cc1 (centres undefined)	-18.4	i	i	i	i	.	.	.	.	i	i	i
COc1ccccc1CN(C)C(=O)c1ccc(COc2ccccc2)cc1	-12.8	i	i	i	i	.	.	.	.	.	.	.
O=C(c1ccc(Cl)c(Cl)c1)N(Cc1ccco1)c1ccc(O)cc1	-13.2	i	7*	-11.3*	i	84.0*	0.401	106.3%*	117.5%*	39.5%*	31.5%*	41.5%*
Cc1ccc2nc(Br)c3c(c2c1)OC(CBr)C3 (centres undefined)	-12.2	i	i	i	i	.	.	.	.	.	.	.
N#Cc1c(N2CCN(C(=O)c3ccccc3Cl)CC2)nc(-c2ccccc2)c2c1CCCC2	-10.6	i	8*	i	i	92.5*	0.342*	102.3%*	117.0%*	i	i	i
CCOC(=O)c1nnn(-c2nonc2-n2cccc2)c1CN1CCC(C)CC1	-13.5	-9.12*	6*	-9.3*	i	87.5*	0.394	71.3%*	128.5%*	i	i	32.0%*
Cc1ccc(-n2cccn2)c(CN2CCCC(C(=O)c3ccc4c(c3)OCO4)C2)c1 (centres undefined)	-17.4	i	8*	i	i	65.5*	0.389	111.7%*	80.5%*	i	i	i
CSc1ccccc1OCc1cc(C(=O)N2CCc3c(Cl)cccc3C2)no1	-12.4	i	i	i	i	.	.	.	.	i	i	i
SMILES	hERG rescue	KCNK3 block	KCNQ1 block	KCNK9 inh	KCNQ1 act	KCNQ1 block val	CHO Tl flux	KCNQ2 spec	KCNQ1-KCNE1 inh	KCNK9 inh conf	Kir21 sel	HEK293 Tl ctr	others
COc1ccc(C(C)=O)cc1CSc1nncn1C	-4.2	i	8*	i	i	64.0*	0.429	60.0%*	35.0%*	.	.	.
COc1ccc(N(C(=O)Nc2ccc(Cl)cc2)C2=NCCC2)cc1	-10.0	i	12*	i	i	130.5*	0.371*	132.0%*	199.5%*	.	.	.
N#Cc1c(NC(=O)Cn2c(=O)oc3ccccc32)oc(-c2ccccc2)c1-c1ccccc1	-6.5	i	12*	-8.2*	i	63.5*	0.449	i	i	i	i	i
CN(Cc1c(F)cccc1Cl)C(=O)C1=CC=CN2CCS(=O)(=O)N=C12	.	i	.	.	.	.	.	.	.	.	.	.
COc1cc(/C=C2\SC(=O)N(c3cccc(Cl)c3)C2=O)cc([N+](=O)[O-])c1O	.	i	.	.	.	.	.	.	.	.	.	.
Oc1c(Br)cc(Br)c(/C=N/n2c(-c3ccccc3)n[nH]c2=S)c1Br	-5.6	i	7*	i	i	83.0*	0.448	i	i	i	i	i
